Test [1] concerns Salmonella enteric serovar typhi. In words: Kirby–Bauer agar disc diffusion. It is filed as cell-based. The note with it: for inhibition%: B = (−)Salmonella enteric serovar typhi, eqn (20); for zone of inhibition at 100 µM: Salmonella, TYPHI, read-out: diameter of clear zone inhibition. In outline:
(§1)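 Kirby–Bauer disc diffusion on Mueller–Hinton agar (pH 7.2, autoclaved 121 °C for 15 min, ~4 mm deep, held 2–8 °C for 24 h). Plates spread with 24 h cultures. 6 mm discs loaded with 20 μL of 100 μM test compound. Bacteria incubated at 37 °C for 48 h; fungi at 22 °C for 7 days. Clear-zone diameter measured by ruler; % inhibition by eqn (20) against 6 mm control.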
(A growth-free zone around the sample is the usual read-out of agar diffusion tests.)

In test [2] the test system is Staphylococcus aureus. Kind of test: Kirby–Bauer agar disc diffusion. Type of test: cell-based. To be noted: for inhibition%: F = (+)Staphylococcus aureus, eqn (20); for zone of inhibition at 100 µM: Staphylococcus aureus, read-out: diameter of clear zone inhibition. An outline of the steps: as §1
Test [3] has as its system Chromobacterium violaceum. Kind of test: Kirby–Bauer agar disc diffusion. To be noted: for inhibition%: C = (−)Chromobacterium violaceum, eqn (20); for zone of inhibition at 100 µM: Chromobacterium violaceum, read-out: diameter of clear zone inhibition. Type of test: cell-based. An outline of the steps:
as §1

The subject of test [4] is Shigella flexneri. In words: Kirby–Bauer agar disc diffusion. The note with it: for inhibition%: E = (−)Shigella flexneri, eqn (20); for zone of inhibition at 100 µM: Shigella flexneri, read-out: diameter of clear zone inhibition. It is filed as cell-based. An outline of the steps: as §1
Test [5] has as its system Escherichia coli. In words: Kirby–Bauer agar disc diffusion. It is filed as cell-based. The note with it: for inhibition%: A = (−) Escherichia coli, from zone diameter, eqn (20); for zone of inhibition at 100 µM: Escherichia coli, read-out: diameter of clear zone inhibition. In outline: as §1
Test [6] deals with Pseudomonas aeruginosa. Kind of test: Kirby–Bauer agar disc diffusion. The note with it: for inhibition%: D = (−)Pseudomonas aeruginosa, eqn (20); for zone of inhibition at 100 µM: Pseudomonas aeruginosa, read-out: diameter of clear zone inhibition. Type of test: cell-based. An outline of the steps:
as §1

For test [7], the system named is Bacillus cereus. In words: Kirby–Bauer agar disc diffusion. Type of test: cell-based. The note with it: for zone of inhibition at 100 µM: Bacillus cereus, read-out: diameter of clear zone inhibition; for inhibition%: G = (+)Bacillus cereus, eqn (20). An outline of the steps:
as §1

Test [8] deals with Candida albicans. Kind of test: Kirby–Bauer agar disc diffusion. Type of test: cell-based. The note with it: for zone of inhibition at 100 µM: Candida albicans, read-out: diameter of clear zone inhibition; for inhibition%: I = Candida albicans, eqn (20). In outline:
as §1

In test [9] the test system is Aspergillus niger. Kind of test: Kirby–Bauer agar disc diffusion. It is filed as cell-based. The note with it: for zone of inhibition at 100 µM: Aspergillus niger, read-out: diameter of clear zone inhibition; for inhibition%: H = Aspergillus niger, eqn (20). In outline: as §1
Test [10] relates to Mucor indicus. In words: Kirby–Bauer agar disc diffusion. Type of test: cell-based. The note with it: for inhibition%: J = Mucor indicus, eqn (20); for zone of inhibition at 100 µM: Mucor indicus, read-out: diameter of clear zone inhibition. In outline:
as §1

A short description of test [11]: Superoxide scavenging assay. An outline of the steps:
(§2)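 Absorbance read at 517 nm (DPPH), 230 nm (hydroxyl), 590 nm (superoxide), 546 nm (nitric oxide) and 700 nm (FRAP). FRAP measures the rise in absorbance from Fe3+→Fe2+ reduction with ferricyanide. IC50 taken from % inhibition vs concentration plots.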

Test [12] in a line: DPPH radical scavenging assay. An outline of the steps:
as §2
(In general: The DPPH test is a chemical assay of radical scavenging.)

A short description of test [13]: Nitric oxide scavenging assay. In outline:
as §2

The nature of test [14]: Hydroxyl radical scavenging assay. In outline:
as §2

The nature of test [15]: Ferric reducing antioxidant power. In outline: as §2
In test [16] the test system is breast (MCF-7). Kind of test: In vitro anticancer MTT assay. Type of test: cell-based, human. The note with it: 50% cell death following 72 h exposure. In outline: (§3)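 MTT viability: cells seeded at 1 × 10^5 per well and incubated 24 h at 37 °C, 5% CO2. Treated with test compound at 10–100 μg mL−1 (from DMSO). Medium removed, wells PBS-washed, RPMI-1640 plus MTT (5 mg mL−1 solution) added for 4 h at 37 °C. Formazan dissolved in DMSO, read at 570 nm. Triplicate wells; IC50 from % viability; cisplatin as reference.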
On the technique in general: Tetrazolium assays rely on reduction of a dye to a coloured formazan, in cell work by metabolically active cells.

Test [17] relates to human lung cancer (A549). Kind of test: In vitro anticancer MTT assay. Type of test: cell-based. To be noted: 50% cell death following 72 h exposure. An outline of the steps: as §3
Test [18] has as its system normal human dermal fibroblast (NHDF). In words: MTT assay on normal cells. It is filed as cell-based. To be noted: normal cell line; 50% cell death following 72 h exposure. An outline of the steps:
as §3

The test system of test [19] is liver cancer (HepG2). Kind of test: In vitro anticancer MTT assay. It is filed as cell-based, human. To be noted: 50% cell death following 72 h exposure. An outline of the steps: as §3
Test [20] relates to EB–DNA. The note with it: at the concentration of 50 μM EB; cited from earlier work.

Each structure is given as a SMILES string.

As a reminder, the zone of inhibition is the size of the clear area around the sample on an inoculated plate. For `NCC[C@H](O)C(=O)N[C@@H]1C[C@H](N)[C@@H](O[C@H]2O[C@H](CN)[C@@H](O)[C@H](O)[C@H]2O)[C@H](O)[C@H]1O[C@H]1O[C@H](CO)[C@@H](O)[C@H](N)[C@H]1O` [Amikacin, amikacin], the inhibition% in test [1] was determined as 73%; in [2], 70%; in test [3], 75%; in test [4], 70%; in test [5] it was 73%; in test [6] it was 70%. In addition, in test [7], the inhibition% is recorded as 70%. Besides, the zone of inhibition at 100 µM in [1] was found to be 22 mm; in [2] it was 20 mm; in test [3] it was 24 mm; in [4], 20 mm; in test [5] it was 22 mm; in [6], 20 mm. Further, the zone of inhibition at 100 µM in [7] came out at 20 mm.
In the case of `C[C@@H]1[C@H](O)[C@@H](C)/C=C/C=C/C=C/C=C/C=C/C=C/C=C/[C@H](O[C@@H]2O[C@H](C)[C@@H](O)[C@H](N)[C@@H]2O)C[C@@H]2O[C@](O)(C[C@@H](O)C[C@@H](O)[C@H](O)CC[C@@H](O)C[C@@H](O)CC(=O)O[C@H]1C)C[C@H](O)[C@H]2C(=O)O` [Amphotericin B, amphotericin B], the figures for the zone of inhibition at 100 µM in [8], in test [9] and in [10] were 17 mm, 15 mm and 17 mm, respectively. In addition, the inhibition% in test [8] was 65%; in [9], 60%; in test [10] it was 65%.
One may read the IC50 as the point on the concentration scale where inhibition reaches its midpoint. Turning to `O=C1O[C@H]([C@@H](O)CO)C(O)=C1O` [Ascorbic acid, ascorbic acid], the “% Inhibition, superoxide” value in [11] (240 µM, 590 nm) is reported as 84.85%. Moreover, the IC50 was determined as 120 µM in test [11] (read-out: IC50, superoxide); 80 µM in [12] (read-out: IC50, DPPH); 200 µM in test [13] (read-out: IC50, nitric oxide); 160 µM in test [14] (read-out: IC50, hydroxyl radical); 160 µM in test [15] (read-out: IC50, ferric reducing power). In test [12] (240 µM, 517 nm), the “% Inhibition, DPPH” value is 82.75%. In test [13] (240 µM, 546 nm), the “% Inhibition, nitric oxide” value was 72.73%. The “% Inhibition, hydroxyl radical” value in [14] (240 µM, 230 nm) is 78.83%. Moreover, in [15] (240 µM, 700 nm), the “% Inhibition, ferric reducing power” value is 88.67%.
With `N.N.[Cl][Pt][Cl]` [Cisplatin, cisplatin], in [16], the “IC50 MCF-7” value amounted to 06.11 µg/mL. Also, the “IC50 A549” value in test [17] stood at 09.62 µg/mL. Besides, the “IC50 NHDF” value in test [18] was 08.08 µg/mL. In addition, the “IC50 HepG2” value in [19] turned out to be 06.94 µg/mL.
Turning to `CC[n+]1c(-c2ccccc2)c2cc(N)ccc2c2ccc(N)cc21` [EB, ethidium bromide], the “KEB (binding constant of EB to DNA)” value in test [20] is 10^7 M^−1.
Turning to `CC(=O)N1CCN(c2ccc(OCC3COC(Cn4ccnc4)(c4ccc(Cl)cc4Cl)O3)cc2)CC1` (stereo not shown) [Ketokonazole, ketokonazole], the zone of inhibition at 100 µM is 18 mm in test [8], 16 mm in [9] and 18 mm in [10]. Moreover, the inhibition% in test [8] is 67%; in [9] it was 63%; in test [10] it was 67%.
With `[H]/N=C(/N)N[C@H]1[C@H](O)[C@@H](O)[C@H](O[C@@H]2O[C@@H](C)[C@](O)(C=O)[C@H]2O[C@@H]2O[C@@H](CO)[C@H](O)[C@@H](O)[C@@H]2NC)[C@@H](N/C(N)=N\[H])[C@@H]1O` [Streptomycin, streptomycin], the inhibition% was 77% in [1]; 71% in [2]; 75% in test [3]; 76% in [4]; 75% in test [5]; 71% in [6]. The same compound registered an inhibition% in test [7] of 71%. The zone of inhibition at 100 µM was found to be 26 mm in test [1]; 21 mm in [2]; 24 mm in [3]; 25 mm in test [4]; 24 mm in test [5]; 21 mm in test [6]. Also, in test [7], the zone of inhibition at 100 µM is 21 mm.

Source of the values: PMC9064050 (RSC Advances, 2019).
